# According to the RNAGym collection of RNA variant scans (doi:10.1126/science.aae0568):
# Fewer inactive variants are shown than the library holds.
# B1: tRNA (parent)
# chain: GUUCCGUUGGCGUAAUGGUAACGCGUCUCCCUCCUAAGGAGAAGACUGCGGGUUCGAGUCCCGUACGGAACG
# Variants of: B1
# Assay: yeast fitness relative to wild type (ratio to wild type); higher = fitter; tRNA-Arg(CCU), competitive growth, 37 C, YPD
# Method in brief: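 Start and end populations of a pooled competition were compared by 100-nucleotide paired-end sequencing of gene amplicons. The Saccharomyces cerevisiae strains carried tRNA-Arg(CCU) gene variants at the native genomic locus, synthesised with a 3% per-site mutation rate at 69 sites, and competed in YPD at 37°C for 24 hours in six parallel replicates. Darwinian fitness relative to wild type was based on the change in genotype frequencies. Genotypes required ≥ 100 starting reads, and estimates < 0.5 were set to 0.5.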
row,Variant,yeast fitness
1,A20G C34U A43C A57U G58A C62G,≤ 0.5
2,A20G U32C A57G,0.724
3,A20G C49U C66U,0.684
4,A20U C62A,0.73
5,A20U C62U,1.02
6,A20U C34G A42G A43U A65G A70U,≤ 0.5
7,A20U A36G A37G C55G,0.546
8,A20U C22G G23A A43U G48A,≤ 0.5
9,A20U C49U A65C,0.655
10,A20G G50U,0.831
11,A20G G50C,0.636
12,A20U C46U A69C,0.744
13,A20U C49G U54C,≤ 0.5
14,A20G U35C A36G,0.727
15,A20U C27G C34U U35C A36C,0.921
16,A20G C34G C62U,≤ 0.5
17,A20U G23A C34A A36U,≤ 0.5
18,A20G U26A,0.884
19,A20G U26A A45C,0.519
20,A20U C34G G48C U59C,0.548
21,A20G U26C A42U,0.715
22,A20U A43G,0.978
23,A20U A43U,0.905
24,A20U A43C,0.775

row,Variant,yeast fitness
1,A20G G25C C61U A65G,0.647
2,A20G U59G A69C,0.526
3,A20G G25A C34A G50C,0.578
4,A20U A45C G51U A65G,≤ 0.5
5,A20U C30A G58C G68A,≤ 0.5
6,A20G C60G A69C,≤ 0.5
7,A20U C27U C30A C33G A42G G51C,0.583
8,A20U C62G G63C,0.601
9,A20U G23A A57C,≤ 0.5
10,A20G G48A,0.933
11,A20U C30U G39C A45G G68A A69C,≤ 0.5
12,A20G U26C A37C G68A,≤ 0.5
13,A20G C66G,0.809
14,A20G C66U,0.857
15,A20U C27G,0.642
16,A20U A65G,0.986
17,A20U A65U,0.705
18,A20G U26A U35A A37U,0.55
19,A20U C55G C62U,0.508
20,A20G G58U,0.781
21,A20G G58A,0.97
22,A20U G23A C31U G39A G56A,≤ 0.5
23,A20G U54G,0.524
24,A20G U54A,0.681

row,Variant,yeast fitness
1,A20U A40G U64A,0.508
2,A20G G23A C33G,0.629
3,A20U A21C C27A G68A,≤ 0.5
4,A20U A40C A42U,≤ 0.5
5,A20U C62U A70U,0.65
6,A20U A40G G44C G58C,0.574
7,A20U C29U C62A,0.543
8,A20G G25C G51C,0.658
9,A20U C24A A40C G50C C66U,≤ 0.5
10,A20U C46U C60A,0.566
11,A20U A43G A57C U59A A65C,≤ 0.5
12,A20G G25A C66U,0.682
13,A20U A40U,0.654
14,A20U A40C,0.712
15,A20G G51A,0.859
16,A20G G23A C24G C60G,≤ 0.5
17,A20U A40G G50A,≤ 0.5
18,A20U A21U A69U,0.675
19,A20G U59C,0.972
20,A20G U59A,0.79
21,A20G U59G,0.921
22,A20G G38C C66A,≤ 0.5
23,A20U C27G C29U C62G,≤ 0.5
24,A20G G41A A70G,0.571

row,Variant,yeast fitness
1,A20U C29U C30U U59A G67A,≤ 0.5
2,A20U C29G C49G U53A,≤ 0.5
3,A20G G39C G48A,0.924
4,A20U C34G A37G,≤ 0.5
5,A20U A36G C55G G56A,≤ 0.5
6,A20G U28C C49A,≤ 0.5
7,A20G C34U G38A A43G,≤ 0.5
8,A20G C46G,0.942
9,A20G C46A,0.925
10,A20U C29U A37U,≤ 0.5
11,A20U A40U C46A,0.613
12,A20U C33A C55U C61A,≤ 0.5
13,A20G G44C,0.929
14,A20U C34A G41C G56C,≤ 0.5
15,A20G G23C G38C,≤ 0.5
16,A20U C22U C46U A57G,≤ 0.5
17,A20U A40G G44C,≤ 0.5
18,A20G U32A,0.719
19,A20G G50C C61A A69G,≤ 0.5
20,A20U C27U U64C,0.954
21,A20G C34U A40U A42U U64A,≤ 0.5
22,A20G C60U C66U,≤ 0.5
23,A20U A40U C46G C62G C66U A70C,0.573
24,A20G U28G A57U A70U,≤ 0.5

row,Variant,yeast fitness
1,A20U C55G,0.669
2,A20U C55U,0.76
3,A20U C30U,0.783
4,A20G G48A C49G U59A,≤ 0.5
5,A20G U64G A70C,0.619
6,A20U C49A,0.708
7,A20U C49U,0.899
8,A20U A42C C60A,≤ 0.5
9,A20G G68C,0.758
10,A20G G68U,0.866
11,A20G G25C U47A G56C U59C,≤ 0.5
12,A20G G63C,0.837
13,A20G G63A,0.903
14,A20U C30G C33U C55A,≤ 0.5
15,A20G U28A A37G C55G,0.578
16,A20G G39A,0.955
17,A20G G39C,0.829
18,A20U G23A A65G G68C,0.513
19,A20G G23A C33G A69U,≤ 0.5
20,A20U A36G C55U,0.573
21,A20U C27G C30G A43G A65C G68C,≤ 0.5
22,A20G G39U A40C,≤ 0.5
23,A20G U59G A65U,1.05
24,A20U C24U G48A C55U C60G,≤ 0.5

row,Variant,yeast fitness
1,A20U C31A C33G U47C C60A,≤ 0.5
2,A20G C46U A70G,0.794
3,A20U C29G A65U,≤ 0.5
4,A20U C49G A69U,0.677
5,A20G C46U G50C C61A A70C,0.7
6,A20U A36G,0.766
7,A20U A36C,0.627
8,A20G U32A C34G A43G G50C U64A,≤ 0.5
9,A20U C27G C34A C46G C55A,≤ 0.5
10,A20U A42C A69U,0.564
11,A20U C29G C61U,≤ 0.5
12,A20G G52A,0.664
13,A20U C29G G38C G39A A43C C60G A65C,≤ 0.5
14,A20U A21C A45U,0.675
15,A20U C29U C49G C55A,0.522
16,A20U C60G G67A,≤ 0.5
17,A20U C22A A45C U53A,0.594
18,A20G G38C,0.789
19,A20U C61A C62U A65U A69C,≤ 0.5
20,A20G G23A U26G,≤ 0.5
21,A20U A21G C31U C46A,≤ 0.5
22,A20U A45U C55G,0.533
23,A20U C49U A69U,0.683
24,A20U A45U C62A A70C,0.505

row,Variant,yeast fitness
1,A20G U28G A69U,≤ 0.5
2,A20G G50C U54G,≤ 0.5
3,A20U C22A U32G,≤ 0.5
4,A20U C24G A45G U53A,≤ 0.5
5,A20G G41A C60G A65G,0.585
6,A20U A57C,0.644
7,A20U A57G,0.752
8,A20U C24U A42U C46A C55U C61G A69C,0.59
9,A20U C31G G38A C61A G63A,≤ 0.5
10,A20U A36G C49U A70U,≤ 0.5
11,A20U C55U G67A,≤ 0.5
12,A20U C46G,1.07
13,A20U A36G U54C C55G,≤ 0.5
14,A20U C30G A69C,0.597
15,A20G U35G,0.708
16,A20G U35C,0.836
17,A20G U28A U53A,≤ 0.5
18,A20G G50C C61U,≤ 0.5
19,A20U C29G A43U C66U,≤ 0.5
20,A20U C31G U32G,0.531
21,A20U C34G A42G A43U G67A,≤ 0.5
22,A20U A45C A65G,0.576
23,A20U A21G C31U,0.609
